Measured values published in ChEMBL document CHEMBL4052633, “Cinnamoylated chloroquine analogues: A new structural class of antimalarial agents” (Eur J Med Chem, 2017).

Legend:
Vero = assay: (§1) Cytotoxicity against African green monkey Vero cells after 72 hrs by MTT assay; format: cell-based; conditions: chlorocebus sabaeus, vero, 72 h
Method in brief: (§2)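 Vero monkey kidney cells were exposed to a dilution series of test agents for 72 hour, with MTT as the detection reagent (modified Mosmann method). CC50 was derived by nonlinear regression of dose-response curves. Triplicate experiments.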

[1] = Selectivity index, ratio of CC50 for African green monkey Vero cells to IC50 for chloroquine sensitive Plasmodium falciparum 3D7; format: toxicity; conditions: for Ratio CC50/IC50: vero; for selectivity ratio: Vero cells, read-out: Ratio CC50/IC50
Method in brief: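 SI was computed as Vero CC50 (72 hour MTT, nonlinear regression) divided by the 3D7 IC50. SYBR Green-I lysis buffer was added for 1 hour, and fluorescence was read at 485/530 nm. Logit regression gave IC50.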

Plasmodium falciparum [2] = assay: Antimalarial activity against chloroquine sensitive Plasmodium falciparum 3D7 after 72 hrs by SYBR green 1 dye based fluorescence assay; format: functional
Method in brief: (§3)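 Compounds dissolved in DMSO at 5 mg/mL (stock), then two-fold serial dilutions. Lysis buffer with 2x SYBR Green-I was added for 1 h at 37 °C. Fluorescence read at 485/530 nm. IC50 by logit regression of dose-response curves, triplicate.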

[3] = as §1; format: cell-based; conditions: chlorocebus sabaeus, Vero cells; method in brief: as §2
Plasmodium falciparum [4] = assay: Antimalarial activity against chloroquine resistant Plasmodium falciparum K1 after 72 hrs by SYBR green 1 dye based fluorescence assay; format: functional; method in brief: as §3
[5] = Plasmodium falciparum, 3D7, 72 h, read-out: IC50
[6] = Plasmodium falciparum, K1, 72 h, read-out: IC50

SMILES | CC50 (Vero) | Ratio CC50/IC50 [1] | IC50 (Plasmodium falciparum [2]; [5]) | CC50 at 72 h [3] | IC50 (Plasmodium falciparum [4]; [6]) | selectivity ratio [1] | IC50 (Plasmodium falciparum [2]) | IC50 (Plasmodium falciparum [4])
COc1cc(/C=C/C(=O)c2ccc(OCC3CO3)cc2)cc(OC)c1OC (stereo unspecified) | Non-Toxic | Not Active | – | – | – | – | – | –
O=C(/C=C/c1ccc(Cl)cc1)NCCNc1ccnc2cc(Cl)ccc12 | – | – | 19.4 nM | 6930 nM | 44.1 nM | 357 | – | –
COc1ccc(/C=C/C(=O)c2ccc(OCC(O)CNCCNc3ccnc4cc(Cl)ccc34)cc2)cc1OC (stereo unspecified) | – | – | 79.9 nM | 10200 nM | 229 nM | 128 | – | –
COc1cc(/C=C/C(=O)c2ccccc2OCC(=O)NCCNc2ccnc3cc(Cl)ccc23)cc(OC)c1OC | – | – | 69.1 nM | 3920 nM | 224 nM | 56.7 | – | –
COc1cc(OC)c(OC)cc1/C=C/C(=O)c1ccccc1OCC(=O)NCCNc1ccnc2cc(Cl)ccc12 | – | – | 94.1 nM | 12200 nM | 161 nM | 130 | – | –
COc1ccc(/C=C/C(=O)NCCNc2ccnc3cc(Cl)ccc23)cc1 | – | – | 13.4 nM | 20600 nM | 59.4 nM | 1530 | – | –
O=C(/C=C/c1ccco1)NCCNc1ccnc2cc(Cl)ccc12 | – | – | 94 nM | 629000 nM | 101 nM | 6700 | – | –
COc1ccc(/C=C/C(=O)c2ccc(OCC(O)CNCCNc3ccnc4cc(Cl)ccc34)cc2)cc1 (stereo unspecified) | – | – | 47.3 nM | 8030 nM | 900 nM | 170 | – | –
COc1cc(OC)c(OC)cc1/C=C/C(=O)NCCNc1ccnc2cc(Cl)ccc12 | – | – | 21.3 nM | 16100 nM | 143 nM | 756 | – | –
COc1ccc(/C=C/C(=O)c2ccccc2OCC(=O)NCCNc2ccnc3cc(Cl)ccc23)cc1 | – | – | 134 nM | 25000 nM | 148 nM | 186 | – | –
Cc1ccc(/C=C/C(=O)NCCNc2ccnc3cc(Cl)ccc23)cc1 | – | – | 22 nM | 4000 nM | 48 nM | 182 | – | –
COc1cc(/C=C/C(=O)c2ccc(OCC(O)CNCCNc3ccnc4cc(Cl)ccc34)cc2)cc(OC)c1OC (stereo unspecified) | – | – | 13.5 nM | 1910 nM | 800 nM | 142 | – | –
COc1ccc(/C=C/C(=O)c2ccccc2OCC(=O)NCCNc2ccnc3cc(Cl)ccc23)cc1OC | – | – | 96.1 nM | 5310 nM | 134 nM | 55.3 | – | –
O=C(COc1ccccc1C(=O)/C=C/c1ccc(Cl)cc1)NCCNc1ccnc2cc(Cl)ccc12 | – | – | 255 nM | 4980 nM | 253 nM | 19.5 | – | –
COc1cc(/C=C/C(=O)c2ccc(OCC(O)CNc3ccc4c(c3)OCO4)cc2)cc(OC)c1OC (stereo unspecified) | Non-Toxic | Not Active | – | – | – | – | Not Active | Not Active
COc1ccc(/C=C/C(=O)NCCNc2ccnc3cc(Cl)ccc23)cc1OC | – | – | 14.2 nM | 5600 nM | 157 nM | 396 | – | –
CC(=O)c1ccccc1OCC(=O)NCCNc1ccnc2cc(Cl)ccc12 | – | – | 10.4 nM | 106000 nM | 1300 nM | 10200 | – | –
